Results as given in ChEMBL document CHEMBL3580599, “Synthesis and Biological Evaluation of Novel Homoisoflavonoids for Retinal Neovascularization” (J Med Chem, 2015).

Assays:
[1] = Growth inhibition of human 92-1 cells assessed as reduction in cell number after 48 hrs by alamarBlue based fluorescence assay; type: functional
Procedure, shortened: (§1)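 Cells (2,500 per well in growth medium) were allowed 24 h, then exposed 48 h to compound over 0.5 nM–500 μM. alamarBlue was added and fluorescence read 4 h later (ex 560/em 590 nm). Dose-response curves were fitted relative to DMSO control; compounds not reducing cell number ≥50% at the top concentration were reported as GI50 >100 μM.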

Y79 = assay: Growth inhibition of human Y79 cells assessed as reduction in cell number after 48 hrs by alamarBlue based fluorescence assay; type: functional; conditions: Y79, 48 h; procedure, shortened: as §1
[2] = Growth inhibition of human HUVEC cells assessed as reduction in cell number after 48 hrs by alamarBlue based fluorescence assay; procedure, shortened: as §1
[3] = Growth inhibition of human HREC cells assessed as reduction in cell number after 48 hrs by alamarBlue based fluorescence assay; type: functional; procedure, shortened: as §1

| SMILES | GI50 [1] [µM] | GI50 (Y79) [µM] | GI50 at 48 h [2] [µM] | GI50 [3] [µM] |
| --- | --- | --- | --- | --- |
| CCCCNC(=O)N[C@@H](Cc1ccccc1)C(=O)Oc1cc(CC2COc3cc(OC)c(OC)c(OC)c3C2=O)ccc1OC (some centres undefined) | > 100 | 64 | > 100 | 1.4 |
| COc1ccc(CC2COc3cc(OC)c(OC)c(OC)c3C2=O)cc1N (centres undefined) | > 100 | > 100 | 0.51 | 1.1 |
| COc1cc2c(c(OC)c1OC)C(=O)/C(=C/c1ccc(OCc3ccccc3)c(OCc3ccccc3)c1)CO2 | > 100 | 32 | 43 | 72 |
| COc1ccc(CC2COc3cc(OC)c(OC)c(OC)c3C2=O)cc1NC(=O)[C@H](Cc1ccc(OCc2ccccc2)cc1)NC(=O)OC(C)(C)C (some centres undefined) | > 100 | 0.39 | > 100 | > 100 |
| COc1ccc(CC2COc3cc(OC)c(OC)c(OC)c3C2=O)cc1O (centres undefined) | > 100 | > 100 | 12 | 2 |
| COc1ccc(CC2COc3cc(OC)c(OC)c(OC)c3C2=O)cc1OC(=O)[C@H](CC(C)C)NC(=O)OC(C)(C)C (some centres undefined) | > 100 | > 100 | > 100 | 0.13 |
| COc1ccc(/C=C2\COc3cc(OC)c(OC)c(OC)c3C2=O)cc1OCc1ccccc1 | 3.5 | 33 | 16 | 4.3 |
| COc1ccc(CC2COc3cc(OC)c(OC)c(O)c3C2=O)cc1O (centres undefined) | > 100 | > 100 | 44 | > 100 |
| COc1cc2c(c(OC)c1OC)C(=O)/C(=C/c1ccc(O)c(O)c1)CO2 | 9.5 | 4 | 5 | 7.6 |
| COc1cc2c(c(OC)c1OC)C(=O)C(Cc1ccccc1)CO2 (centres undefined) | > 100 | > 100 | > 100 | > 100 |
| COc1cc(/C=C2\COc3cc(OC)c(OC)c(OC)c3C2=O)ccc1OCc1ccccc1 | 68 | 14 | 52 | 35 |
| COc1ccc(CC2COc3cc(OC)c(OC)c(OC)c3C2=O)cc1OC(=O)[C@H](Cc1ccccc1)NS(=O)(=O)c1ccc(C)cc1 (some centres undefined) | > 100 | > 100 | 22 | 1.5 |
| CCNC(=O)N[C@@H](Cc1ccccc1)C(=O)Oc1cc(CC2COc3cc(OC)c(OC)c(OC)c3C2=O)ccc1OC (some centres undefined) | 98 | 48 | 34 | 1 |
| CCN(CC)C(=O)Oc1cc(CC2COc3cc(OC)c(OC)c(OC)c3C2=O)ccc1OC (centres undefined) | > 100 | 24 | > 100 | 49 |
| C=CCOc1ccc(C[C@H](NC(=O)OC(C)(C)C)C(=O)Oc2cc(CC3COc4cc(OC)c(OC)c(OC)c4C3=O)ccc2OC)cc1 (some centres undefined) | > 100 | 52 | 0.091 | 0.16 |
| COc1ccc(CC2COc3cc(OC)c(O)c(O)c3C2=O)cc1O (centres undefined) | 10 | > 100 | 18 | 45 |
| C=CCOc1ccc(C[C@H](NC(=O)OC(C)(C)C)C(=O)Nc2cc(CC3COc4cc(OC)c(OC)c(OC)c4C3=O)ccc2OC)cc1 (some centres undefined) | 1.9 | 2.5 | 4.5 | 13 |
| COC(=O)c1cc(/C=C2\COc3cc(OC)c(OC)c(OC)c3C2=O)ccc1OC | > 100 | 6.1 | 3.2 | 5.6 |
| COc1ccc(CC2COc3cc(OC)c(OC)c(OC)c3C2=O)cc1NC(=O)[C@H](Cc1ccccc1)NC(=O)OC(C)(C)C (some centres undefined) | 3.1 | 4.7 | 8.6 | 22 |
| COc1ccc(CC2COc3cc(OC)c(OC)c(OC)c3C2=O)cc1OC(=O)/C=C/c1ccccc1 (centres undefined) | > 100 | > 100 | > 100 | 0.17 |
| COc1cc(/C=C2\COc3cc(OC)c(OC)c(OC)c3C2=O)ccc1O | 26 | 5.2 | 6.2 | 3.3 |
